Cav32 inh: inhibitors of human Cav3.2 T-type calcium channel | O95180 | hit rate 4% among 100,000 | B-score at 10 µM | Cav3.2-expressing cells, Fluo-4 calcium fluorescence FDSS; stronger effect = lower value;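 active = single-dose well whose peak fluorescence ratio is a statistical outlier from its plate by either plate-standardised score or position-corrected B-score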
Target sequence (O95180 whole entry, looked up): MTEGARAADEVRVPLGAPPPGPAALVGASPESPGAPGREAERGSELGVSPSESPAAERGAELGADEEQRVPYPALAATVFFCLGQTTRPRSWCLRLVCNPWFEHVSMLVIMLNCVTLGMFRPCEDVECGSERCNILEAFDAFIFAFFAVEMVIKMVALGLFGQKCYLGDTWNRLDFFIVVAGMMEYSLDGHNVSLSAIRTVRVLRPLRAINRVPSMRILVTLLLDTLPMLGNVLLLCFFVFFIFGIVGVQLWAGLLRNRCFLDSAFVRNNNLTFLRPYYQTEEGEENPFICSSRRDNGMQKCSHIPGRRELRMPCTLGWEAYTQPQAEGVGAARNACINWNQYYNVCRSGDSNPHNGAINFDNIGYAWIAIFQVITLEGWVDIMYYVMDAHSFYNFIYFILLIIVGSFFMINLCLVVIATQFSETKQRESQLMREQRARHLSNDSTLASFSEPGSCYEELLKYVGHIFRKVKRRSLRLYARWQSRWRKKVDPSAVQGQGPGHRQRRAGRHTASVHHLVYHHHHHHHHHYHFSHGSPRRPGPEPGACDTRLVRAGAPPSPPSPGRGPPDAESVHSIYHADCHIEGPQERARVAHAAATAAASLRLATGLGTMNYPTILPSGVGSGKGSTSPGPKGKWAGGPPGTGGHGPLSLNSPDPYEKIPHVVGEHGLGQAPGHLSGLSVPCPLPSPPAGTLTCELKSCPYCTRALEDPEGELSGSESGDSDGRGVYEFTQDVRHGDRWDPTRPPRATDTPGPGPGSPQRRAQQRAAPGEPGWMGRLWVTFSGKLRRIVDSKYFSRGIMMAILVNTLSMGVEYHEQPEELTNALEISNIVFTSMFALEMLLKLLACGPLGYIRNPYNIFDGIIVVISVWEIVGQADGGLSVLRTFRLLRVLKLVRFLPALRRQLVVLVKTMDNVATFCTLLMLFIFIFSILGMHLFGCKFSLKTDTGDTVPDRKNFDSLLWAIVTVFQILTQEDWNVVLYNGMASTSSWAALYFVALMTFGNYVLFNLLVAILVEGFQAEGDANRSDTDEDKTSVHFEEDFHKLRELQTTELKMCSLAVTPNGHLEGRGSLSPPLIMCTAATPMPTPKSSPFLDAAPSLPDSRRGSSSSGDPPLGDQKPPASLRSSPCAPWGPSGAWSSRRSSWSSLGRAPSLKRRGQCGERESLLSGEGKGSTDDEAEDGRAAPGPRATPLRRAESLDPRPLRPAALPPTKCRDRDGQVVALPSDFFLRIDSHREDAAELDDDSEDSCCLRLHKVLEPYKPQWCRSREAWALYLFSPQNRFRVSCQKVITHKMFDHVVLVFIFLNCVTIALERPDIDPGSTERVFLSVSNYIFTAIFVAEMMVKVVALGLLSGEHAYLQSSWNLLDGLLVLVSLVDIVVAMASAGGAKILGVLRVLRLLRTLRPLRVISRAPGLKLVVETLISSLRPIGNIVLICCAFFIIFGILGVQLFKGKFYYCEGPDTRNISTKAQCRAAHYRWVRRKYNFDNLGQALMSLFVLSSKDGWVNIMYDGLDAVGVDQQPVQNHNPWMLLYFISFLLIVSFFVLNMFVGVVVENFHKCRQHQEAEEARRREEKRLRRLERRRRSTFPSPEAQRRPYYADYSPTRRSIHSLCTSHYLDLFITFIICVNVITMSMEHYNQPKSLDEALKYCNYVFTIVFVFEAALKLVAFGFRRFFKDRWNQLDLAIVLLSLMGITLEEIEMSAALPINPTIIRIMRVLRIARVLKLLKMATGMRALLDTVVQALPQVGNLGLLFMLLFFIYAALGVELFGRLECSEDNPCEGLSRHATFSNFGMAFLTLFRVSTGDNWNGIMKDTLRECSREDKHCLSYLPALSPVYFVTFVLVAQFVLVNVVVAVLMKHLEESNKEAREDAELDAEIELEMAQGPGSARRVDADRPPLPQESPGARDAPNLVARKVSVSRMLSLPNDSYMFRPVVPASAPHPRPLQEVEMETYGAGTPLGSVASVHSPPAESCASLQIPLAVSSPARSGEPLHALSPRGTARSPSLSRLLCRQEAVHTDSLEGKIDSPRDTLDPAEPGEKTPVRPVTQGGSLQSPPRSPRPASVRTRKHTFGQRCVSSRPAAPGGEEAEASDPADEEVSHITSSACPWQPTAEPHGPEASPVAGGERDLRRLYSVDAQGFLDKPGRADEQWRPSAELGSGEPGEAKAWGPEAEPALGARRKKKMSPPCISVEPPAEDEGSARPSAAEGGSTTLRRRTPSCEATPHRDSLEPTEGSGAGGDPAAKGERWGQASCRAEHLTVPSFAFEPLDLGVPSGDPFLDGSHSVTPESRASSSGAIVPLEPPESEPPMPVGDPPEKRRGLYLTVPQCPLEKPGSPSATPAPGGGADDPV
HIV Rev-RRE inh: inhibitors of HIV-1 Rev-RRE RNA interaction; P05866; Rev peptide-RRE RNA binding, FRET; inhibition, % at 8 µM; hit rate 0.79% among 97,000;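 active = inhibition above the screen-wide mean plus 3 SD, cut at about 35% in these data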
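Assay system: Rev peptide and RRE RNA, both fluorescently labelled; times: 5 min preincubation and 15 min binding, 25 °C; detection: FRET, ex 480 nm, em 540 and 671 nm; read-out basis: % inhibition from 671/540 nm acceptor-to-donor ratio, scaled between controls; benchmarks: DMSO low control, neomycin B high control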
CYP2C19 inh: human CYP2C19 inhibition. P33261. CYP2C19 Supersomes, luciferin-H EGE luminescence, 30 min. inhibition, % at 5 µM. hit rate 21% among 96,000. AID 778;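 active = CYP2C19 inhibition above a set limit at 5 µM in the primary screen, cut at about 50% in these data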
CYP2C9 inhib: inhibitors of human CYP2C9 | P11712 | CYP2C9 Supersomes, luciferin-H conversion, luminescence | inhibition, % at 5 µM | hit rate 20% among 96,000 | AID 777;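 active = blocking of liver enzyme CYP2C9 beyond about 50% at 5 µM, limit read from the data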
CYP2C19 activ: cytochrome P450 2C19 (human) activation. P33261. recombinant CYP2C19, luciferin-H EGE luminescence; stronger effect = higher value; 0 = fully inhibited enzyme, 1 = untreated enzyme. activation factor at 5 µM. 96,000 tested, under 10 active;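 active = activation factor of at least 2 at 5 µM in the primary screen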
CYP2C9 activ: CYP2C9 (human) activation. P11712. recombinant CYP2C9, luciferin-H conversion, luminescence; stronger effect = higher value; factor 1 = untreated enzyme, 0 = blocked. activation factor at 5 µM. hit rate 1.4% among 96,000. AID 1024;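 active = activation factor of 2 or more for CYP2C9 at a 5 µM dose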
Numbers stand for hits; – = inactive; · = not tested or not shown; [ ] = another dose, or the depositor's remark. Sampled rows, rich in hits. Any-hit rate of the full collection: about 27%.

SMILES	Cav32 inh	HIV Rev-RRE inh	CYP2C19 inh	CYP2C9 inhib	CYP2C19 activ	CYP2C9 activ
Cn1c(=O)oc2cc(S(=O)(=O)NCCC(=O)N3CCc4ccccc43)ccc21	·	–	–	–	–	–
O=c1[nH]c2ccc(S(=O)(=O)N3CCN(c4ccccc4F)CC3)cc2s1	–	·	–	–	–	–
CCOC(=O)C1=C(c2ccccc2)NC(SC)=C(C#N)C1c1ccco1 (configuration not stated)	–	–	–	78	–	–
COC(=O)C1C2C=CC(C3CC23)C1C(=O)OCC(=O)c1ccc(OC)cc1 (configuration not stated)	–	–	83.4	–	–	–
Cc1nc(N)nc(OCC(F)(F)C(F)F)c1Br	–	–	–	–	–	–
COC(=O)c1sccc1NC(=S)N1CCCCC1C (configuration not stated)	–	–	63	–	–	–
COc1ccc(-c2ccc3c(N)c(C(=O)c4cccc(OC)c4)sc3n2)cc1	–	55	–	–	–	–
Cc1ccc(C(C)NC(=O)c2ccco2)cc1C (configuration not stated)	–	·	–	–	–	2.2
Cc1nc2ncnn2c(N2CCCC(C(=O)Nc3ccc4c(c3)CCC4)C2)c1C (configuration not stated)	–	·	–	66	–	–
Cc1ccc(-c2nn3c(C)nnc3c3ccccc23)cc1S(=O)(=O)N(C)CCO	–	–	–	85.5	–	–
CC(NC(=O)C(CC(=O)OC(C)(C)C)NC(=O)OC(C)(C)C)C(N)=O (configuration not stated)	–	–	–	–	–	–
O=C(CSc1nnc2c3c4c(sc3ncn12)CCCC4)NCc1ccco1	–	–	–	–	–	–
Cc1cc(C(F)(F)F)c2c(N)c(C(=O)Nc3cc(C)on3)sc2n1	–	–	–	–	–	–
CN(C)CCC(=O)c1ccc2c(c1)OCO2	–	–	–	–	–	–
COCCCNC(=O)c1sc2ncnc(N3CCc4ccccc4C3)c2c1C	–	–	·	·	·	·
Cc1ccc(NC(=O)CSCc2c(C)noc2C)cc1C	–	–	94	–	–	–
CC(C)CNC(=S)NC1CC2CCC(C1)N2Cc1ccccc1 (configuration not stated)	–	–	·	·	·	·
COc1ccc(-c2ccc(-c3noc(C(C)C)n3)c(OC)n2)cc1	–	–	66	72	–	–
Cc1cccc(N2CCN(C(=O)c3c(C)nn(Cc4ccccc4Cl)c3C)CC2)c1C	-5.5	–	–	–	–	–
CCCCn1c(SCC(=O)Nc2cc(NC(=O)c3ccco3)ccc2C)nc2ccccc2c1=O	–	–	71.7	74.6	–	–
O=C1C2C(c3ccccc3)C=CC(c3ccccc3)C2C(=O)N1c1ccncc1 (configuration not stated)	–	–	97	82	–	–
COc1cccc(-c2nnc(SCC(=O)N3CCOCC3)o2)c1	–	–	–	–	–	–
C=C1CCN([C@@H](CC(C)C)C(=O)Nc2nc3ccc(Cl)cc3s2)S(=O)(=O)c2ccccc21	–	·	·	·	·	·
Cc1ccc(CN=C2Nc3ccccc3CS2)cc1	–	–	71	–	–	–
COc1ccc(O)c(C(=O)c2cc(C#N)c(=O)n(-c3c(C)n(C)n(-c4ccccc4)c3=O)c2)c1	–	91.8[fluorescence artefact?]	–	–	–	–
SMILES	Cav32 inh	HIV Rev-RRE inh	CYP2C19 inh	CYP2C9 inhib	CYP2C19 activ	CYP2C9 activ
COCCCNC(=O)CS(=O)Cc1nc(-c2cccc(OC)c2)oc1C (configuration not stated)	–	–	–	–	–	–
CCOC(=O)C(C)n1nc(/C=C/c2ccccc2)ccc1=O (configuration not stated)	–	–	–	71.1	–	–
O=C(O)C[C@H]1c2cc(C(F)(F)F)ccc2S(=O)(=O)N1C1CCCCC1	–	·	·	·	·	·
COc1ccc(C)cc1S(=O)(=O)Nc1cccc(Cl)c1	–	–	–	–	–	–
O=C(Nc1ccc(NC(=S)NC(=O)C(c2ccccc2)c2ccccc2)cc1)c1ccccc1	-4.3	–	·	·	·	·
CCOC(=O)c1nnn(-c2nonc2N)c1CS(=O)(=O)c1ccccc1	–	–	63.0	–	–	–
O=C(Cc1ccccc1)Nc1c(C(=O)N2CCOCC2)cnn1-c1ccccc1	–	–	–	–	–	–
CC(C)C(=O)NCCc1nc(-c2ccc(Cl)cc2)no1	–	·	·	·	·	·
CCOC(=O)c1ccc(NC(=O)CC2COc3ccccc3O2)cc1 (configuration not stated)	·	–	–	63	–	–
CCn1c(CNc2ccccc2Cl)nnc1SCC(=O)OC1CCCCC1	-4.5	–	70	–	–	–
CCN1CCN(CC(=O)n2c3c(c4ccccc42)CC(C)CC3)CC1 (configuration not stated)	–	–	51.3	–	–	–
COc1cccc(-c2nnc(SCC(=O)Nc3cc(C)ccc3OC)n2N)c1	–	–	–	–	–	–
CCCc1nc2ccccc2c(=O)n1N	–	–	–	–	–	–
CC(C)N(Cc1nc(-c2ccccc2)no1)C(=O)CCCN1C(=O)c2ccccc2C1=O	–	–	67	67	–	–
CCc1ccc(OCC(=O)NCc2ccco2)c(Br)c1	–	–	87	72	–	–
COC(=O)Cc1c[nH]c2cccc(OCC(O)CN(Cc3ccc([N+](=O)[O-])cc3)C(C)(C)C)c12 (configuration not stated)	-6.4	–	–	–	–	–
COC(=O)C1=C(C)N(Cc2ccco2)C(=O)N[C@@H]1c1ccco1	–	·	·	·	·	·
CN1C(C(=O)NCCc2cccs2)CC2Cn3c(nc4cc(Cl)c(Cl)cc43)C21 (configuration not stated)	–	·	·	·	·	·
CS(=O)(=O)N(CC(=O)Nc1cc(Cl)ccc1Cl)c1ccccc1	–	–	–	64.8	–	–
COc1ccc(C2CC(c3ccc(Cl)c(Cl)c3)Nc3nc(N)nn32)cc1 (configuration not stated)	–	·	–	–	–	–
CCn1c(SCC(=O)N2c3ccccc3CCc3ccccc32)nc2c1c(=O)n(C)c(=O)n2C	–	–	·	·	·	·
Cc1c(CCO)c(=O)[nH]n1C(=O)c1ccc(F)cc1	–	–	–	74	–	–
Cc1noc(C)c1S(=O)(=O)N1CCC(C(=O)Nc2ccc(OC(F)(F)F)cc2)CC1	–	–	–	–	–	–
CCC(=NCc1ccccc1)C1=C(O)C(C(=O)OC)C(C)(C)CC1=O (configuration not stated)	·	–	97	86	–	–
Cc1noc(C)c1COC(=O)CN(C)S(=O)(=O)c1ccc(Cl)cc1	–	·	–	–	–	–
SMILES	Cav32 inh	HIV Rev-RRE inh	CYP2C19 inh	CYP2C9 inhib	CYP2C19 activ	CYP2C9 activ
COc1cccc(-c2ccc(-c3noc(-c4cccs4)n3)c(OC)n2)c1	–	–	–	–	–	–
CCCCn1c2nc3ccccc3nc2c2c(=O)n(CCC)cnc21	–	–	–	–	–	–
O=C(CSc1nnc(CNc2ccc(F)cc2)o1)N1c2ccccc2Sc2ccccc21	-5.5	–	–	53	–	–
COc1cccc(Nc2c(F)c(OC)c(F)c(F)c2C(=O)O)c1	–	–	–	–	–	–
CSCCC(NC(=O)OC(C)(C)C)C(=O)NC(C(=O)NC(CC(C)C)C(N)=O)C(C)C (configuration not stated)	–	–	–	–	–	–
O=c1c2ccccc2c(-c2ccccc2)nn1-c1ccc(Cl)c(Cl)c1	–	–	–	–	–	–
CCn1c(SCC(=O)Nc2ccccc2OC)nc2ccccc2c1=O	–	–	61	86	–	–

Screening data as filed in PubChem.
